The record followed here is the RNAGym collection of RNA variant scans (doi:10.1126/science.aae0568).

B1: tRNA (parent)
chain: GUUCCGUUGGCGUAAUGGUAACGCGUCUCCCUCCUAAGGAGAAGACUGCGGGUUCGAGUCCCGUACGGAACG

Variants at the floor of the assay were thinned out.

The variants in this data set derive from B1. Description: yeast fitness relative to wild type (ratio to wild type); higher = fitter; tRNA-Arg(CCU), competitive growth, 37 C, YPD. In a few lines:
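Changes in genotype frequencies gave Darwinian fitness relative to wild type. Frequencies were read by 100-nucleotide paired-end sequencing of gene amplicons before and after pooled Saccharomyces cerevisiae strains, carrying tRNA-Arg(CCU) gene variants at the native locus, were competed in YPD at 37°C for 24 hours in six replicates. A genotype was kept only with ≥ 100 starting reads, and estimates < 0.5 were set to 0.5.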
On to GUUCCGUUGGCGUAAUGGUAACGCGUCUCCUUCCUCAGGAGAAGACUGCGGGUUCGAGUCCCGUACGGAACG [C31U A36C], for which the yeast fitness is 0.842. Then GUUCCGUUGGCGUAAUGGUAACGCGUCUCCUUCCUAAGGAGAAGACUGCGGGUUCGAGUCCCGUAAGGAACG [C31U C66A], with 0.774. Then GUUCCGUUGGCGUAAUGGUAACGCGUCUCCUUCCUAAGGAGCAGACUGCGGGUUCGAGUCCCGUACGGAACG [C31U A42C], with 1.17; and GUUCCGUUGGCGUAAUGGUAACGCGUCUCCUUCCUAAGGAGAAGACUGCGGGUUUGAGUCACGUACAGAACG [C31U C55U C61A G67A], with not above 0.5; and GUUCCGUUGGCGUAAUGGUAACGCGUCUCCUUCCUAAGGAGAAGACUGUGGGUUCGAGUCCCGAACGGAACG [C31U C49U U64A], with 0.685. Then GUUCCGUUGGCGUAAUGGUAACGCGUCUCCUUUCUAGGGAGAAGACUGCGGGUUCGCGUCCCGUACGGAACG [C31U C33U A37G A57C], with not above 0.5. For GUUCCGUUGGCGUAAUGGUAACGCGUCUCCUUCCUAAGGAGGAGACUGCGGGUUCGAGUCCCCUAUGGAACG [C31U A42G G63C C66U], the yeast fitness was not above 0.5. On to GUUCCGUUGGCGUAAUGGUAACGCGUCUCCUUCCUAAGGCGAAGACUGCGGGUUGGAGUCCCGUACGAUACG [C31U A40C C55G G68A A69U], for which the yeast fitness was 0.581. As for GUUCCGUUGGCGUAAUGGUAACGCGUCUCCUUUCUAAGGUGAAGGCUGCGGGUUCGAGUCCCGUACGGAACG [C31U C33U A40U A45G], the yeast fitness was found to be 0.575.

Consider GUUCCGUUGGCGUAAUGGUAACGCGUCUCCUUCCUAAGGAGAAGAAUGCGGGUUCGAGUCCCGUUCGGUACG [C31U C46A A65U A69U], for which the yeast fitness worked out at 0.58. Regarding GUUCCGUUGGCGUAAUGGUAACGCGUCUCCGUCCUAAGGAGAAGACUGCGGGCGCGAGUCCCGUACGGAACG [C31G U53C U54G], the yeast fitness is not above 0.5. Then GUUCCGUUGGCGUAAUGGUAACGCGUCUCCUUCCUAUGGAGAAGACUGCGGGUACGAGUCCCGUACGGAACG [C31U A37U U54A], with 0.514; and GUUCCGUUGGCGUAAUGGUAACGCGUCUCCUUCCUAAGGAGAAGACUGCGGGUUCGCGUCCCGUAUGGAACG [C31U A57C C66U], with 0.663. Then GUUCCGUUGGCGUAAUGGUAACGCGUCUCCUUCCUAGGGAGAAGACUGCGGGUUCGAGUCCCGUACGCAACG [C31U A37G G68C], with not above 0.5; and GUUCCGUUGGCGUAAUGGUAACGCGUCUCCGUCCUAAGGAGAAGACUGCGGGUUCGAGACCCGUACGGAACG [C31G U59A], with 0.779; and GUUCCGUUGGCGUAAUGGUAACGCGUCUCCUUCGUAAGGAGAAGACUGCGGGUUCGAGUCCCGUACAGAACG [C31U C34G G67A], with 0.539. In the case of GUUCCGUUGGCGUAAUGGUAACGCGUCUCCUUCCUAUGGAGAAGACUGCGGGUUCGAGUCCCGUAUGGAACG [C31U A37U C66U], the yeast fitness was determined as 0.542. The value for GUUCCGUUGGCGUAAUGGUAACGCGUCUCCUUCUUAAGGAGAAGACUGCAGAUUCGGGUCCCGUACCGAACG [C31U C34U G50A G52A A57G G67C] was not above 0.5. The value for GUUCCGUUGGCGUAAUGGUAACGCGUCUCCUUCCUAAGGAGUAGACUGCGGGUUCGAGUCCAGUACGGAACG [C31U A42U C62A] was 0.615. GUUCCGUUGGCGUAAUGGUAACGCGUCUCCUUUGUAAGGCGAAGACUGCGGGUUCGAGUCCCGUACGGCACG [C31U C33U C34G A40C A69C]: the yeast fitness is not above 0.5. Then GUUCCGUUGGCGUAAUGGUAACGCGUCUCCUUCCUAAGGAGAAGACUGCGGGUUCGAGUCCCGUACGGAUCG [C31U A70U], with 1.04; and GUUCCGUUGGCGUAAUGGUAACGCGUCUCCUUCCUAAGGAGCAGACGGCGGCUUCGUGUCCCGUACGGAACG [C31U A42C U47G G52C A57U], with not above 0.5. In the case of GUUCCGUUGGCGUAAUGGUAACGCGUCUCCUUCCUAAGGAGAAGACUGCGGGUUCGAGUCUCGUACGCAACG [C31U C61U G68C], the yeast fitness is not above 0.5. Then GUUCCGUUGGCGUAAUGGUAACGCGUCUCCUUACUAAGGAGAAGACUGCAGGUUCGAGUCCCGUACGUAACG [C31U C33A G50A G68U], with 0.596. In the case of GUUCCGUUGGCGUAAUGGUAACGCGUCUCCUUCCUAAGGAGAAGACUGCGGGUUCGAGUUGCGUACGGAACG [C31U C60U C61G], the yeast fitness is not above 0.5. With GUUCCGUUGGCGUAAUGGUAACGCGUCUCCUUCCUAAGGAGAAGAUUGUGGGUUCGAGUCCCGUACGGAACG [C31U C46U C49U], the yeast fitness was 0.905. Then GUUCCGUUGGCGUAAUGGUAACGCGUCUCCUUCGUAAGGAGAAGACUGCGGGUUCGAGUCCUGUACGGAGCG [C31U C34G C62U A70G], with not above 0.5; and GUUCCGUUGGCGUAAUGGUAACGCGUCUCCUUCCUAAGGAGAAGACUGCGGGUUCGAGUUCCGUACGGAACG [C31U C60U], with 0.841; and GUUCCGUUGGCGUAAUGGUAACGCGUCUCCUUCCUAUGGAGAAGACUGCGGGUUCGAGUCCCGUACGGUACG [C31U A37U A69U], with 0.677.

Turning to GUUCCGUUGGCGUAAUGGUAACGCGUCUCCUUCCUAAGGUGAAGUCUGCGGGUUCGAGUCCCGUACGGAACG [C31U A40U A45U], the yeast fitness was 0.618. The value for GUUCCGUUGGCGUAAUGGUAACGCGUCUCCUUCCUAAGGAGAAGACUGCGGGUUCGAGUCCCGUCCGGAACG [C31U A65C] was 0.926; that for GUUCCGUUGGCGUAAUGGUAACGCGUCUCCUUCCUAAGGAGGAGACUGCGGGUUCGAGUCCUGUACGGCACG [C31U A42G C62U A69C] was 0.542. As for GUUCCGUUGGCGUAAUGGUAACGCGUCUCCUUCUUAAAGAGAAGAUUGCGGGUUCGAGUCCCGUACGGAACG [C31U C34U G38A C46U], the yeast fitness is 0.524.

As for GUUCCGUUGGCGUAAUGGUAACGCGUCUCCUUCCUAAGGAGAAGACUGUGGGUUCGAGUCCCGUACGGUACG [C31U C49U A69U], the yeast fitness worked out at 0.889. For GUUCCGUUGGCGUAAUGGUAACGCGUCUCCUUCCUAAGGAGAAGACUGCGGGUUCGAGUUCCGCACGGAACG [C31U C60U U64C], the yeast fitness amounted to 0.695. For the variant GUUCCGUUGGCGUAAUGGUAACGCGUCUCCUUCCUAAGGAGAAGACUGCGGGUUCGAGUGCCGUACGGAGCG [C31U C60G A70G], the yeast fitness came to 0.675. Then GUUCCGUUGGCGUAAUGGUAACGCGUCUCCUUCGUAAGGAGAAGACUGCAGGUUCGAGUCCCGUACGGAACG [C31U C34G G50A], with not above 0.5. Then GUUCCGUUGGCGUAAUGGUAACGCGUCUCCUUCCUAGGGAGAAGACCGCGGGUUCGAGUCCCAUACGGAACG [C31U A37G U47C G63A], with not above 0.5.
